A selection: hits, their analogues and other compounds. The true share with any hit is near 4.3%.
TAAR1 antag: human TAAR1 antagonists, primary screen, Fluo-8 calcium fluorescence, CHO RD-HGA16 cells; inhibition, % at 3 µM; 360,000 compounds, 1.5% hits; Trace amine-associated receptor 1 (Homo sapiens), Q96RJ0; antagonist;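 active means inhibition above a per-plate cutoff, the mean inhibition of test compounds on that plate plus 3 SD, cut at about 49% in these data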;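 further: 0% = DMSO plus EC80 beta-PEA response and 100% = DMSO alone without agonist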
Target sequence (Q96RJ0 whole entry, looked up): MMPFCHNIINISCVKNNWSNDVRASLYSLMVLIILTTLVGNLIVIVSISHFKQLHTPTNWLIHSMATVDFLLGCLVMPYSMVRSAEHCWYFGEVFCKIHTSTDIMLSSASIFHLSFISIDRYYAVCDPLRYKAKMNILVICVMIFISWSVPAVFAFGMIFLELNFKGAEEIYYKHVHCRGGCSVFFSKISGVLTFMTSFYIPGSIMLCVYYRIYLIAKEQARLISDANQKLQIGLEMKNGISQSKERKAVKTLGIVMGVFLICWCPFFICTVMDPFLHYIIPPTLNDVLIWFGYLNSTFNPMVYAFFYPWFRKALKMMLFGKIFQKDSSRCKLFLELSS
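Test system – hTAAR1-expressing CHO RD-HGA16 cells, Gα16-coupled · Reagent – β-PEA at EC80 concentration, post-compound challenge · Compound dosing – 3 µM, single point · Timing – 140 s kinetic read after compound, 140 s after agonist · Detection – Fluo-8 intracellular calcium dye fluorescence, real-time kinetic reads · Control set – DMSO and EC80 PEA controls · Repeats – n of 1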
B2AR ag: beta2AR agonists driving receptor internalization, primary screen, cell-based, FAP fluorogen, flow cytometry; Beta-2 adrenergic receptor (Homo sapiens), P07550; Am2.2-beta2AR cells; response, % (concentration not given with the values); 340,000 compounds, 0.43% hits;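 active means response above a set limit, near 3 SD of response in nonfluorescent compounds, cut at about 42% in these data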
MC4R ag barr: MC4R agonists recruiting beta-arrestin, primary screen, cell-based, luminescence, agonist arm of biased-ligand search. activation, % at 8.9 µM. U2OS MC4R beta-arrestin complementation; percent of melanotan II response, DMSO zero. AID 540308, 2011. 360,000 compounds, 0.98% hits;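 active means activation above a per-plate cutoff, the mean activation of sample wells on that plate plus 3 SD, cut at about 8% in these data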
TAAR1 ag: human TAAR1 agonists, primary screen, Fluo-8 calcium fluorescence, CHO RD-HGA16 cells | Trace amine-associated receptor 1 (Homo sapiens), Q96RJ0 | vehicle wells 0%, saturating PEA agonist 100% | activation, % at 3 µM | 360,000 compounds, 0.99% hits;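 active means activation above the mean activation of all test compounds in the run plus 3 SD, cut at about 38% in these data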
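Benchmarks: low control DMSO, high control PEA (EC100); System: CHO RD-HGA16 cells carrying human TAAR1 plus Gα16; Detection: Fluo-8 fluorescence, 5 s baseline then 140 s kinetic read; Schedule: 17-24 h plating, Fluo-8 75 min 37 °C, 30 min RT; Read-out basis: % activation from peak over basal fluorescence ratio, DMSO-to-PEA scaled.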
HTR2A ag: mouse Htr2a agonists via beta-arrestin recruitment, primary screen, cell-based, luminescence | CHO-K1 mHTR2A beta-arrestin complementation; percent of 30 µM serotonin response | 5-hydroxytryptamine receptor 2A (Mus musculus), P35363 | 360,000 compounds, 0.66% hits | activation, % at 7.6 µM;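 active means activation above a run cutoff, the mean activation of all tested compounds plus 3 SD, cut at about 14% in these data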;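 further: 0% = plate median of compound wells and 100% = 30 µM serotonin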
MC4R antagonist: MC4R antagonists of cAMP signaling, primary screen, cell-based, TR-FRET, antagonist arm of biased-ligand search | MC4R-expressing cells, MTII-stimulated cAMP, LANCE TR-FRET | inhibition, % at 6.5 µM | 360,000 compounds, 0.48% hits;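 active means inhibition above its plate's cutoff, the mean of tested wells on that plate plus 3 SD, cut at about 29% in these data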;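 further: 0% = Melanotan II alone and 100% = Melanotan II plus saturating MCL0020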
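system = U2OS cells with stable human MC4R expression | also added = Melanotan II challenge after compound preincubation | dosing = one concentration, 6.5 µM nominal | incubation = compound 30 min, challenge 1 h, detection 1 h | measured by = TR-FRET with Eu-cAMP and labeled anti-cAMP, 671 nm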
MC4R barr conf: MC4R beta-arrestin agonists, retest, confirmation, cell-based, luminescence, U2OS; shares compounds with MC4R ag barr; U2OS MC4R beta-arrestin recruitment; scaled DMSO 0%, Melanotan II 100%; activation, % at 8.9 µM; 2,400 compounds, 31% hits; AID 602192, 2012;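 active means mean activation across replicates above the hit cutoff set in the earlier primary screen, cut at about 8% in these data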
MOR-DOR barr ag: agonists of MOR-DOR heterodimerization, counter-screen for MC4R biased agonist project, cell-based, luminescence; shares compounds with MC4R ag barr; activation, % at 9.2 µM; AID 602194, 2012; U2OS PathHunter beta-arrestin, beta-gal luminescence; percent of deltorphin B response, DMSO zero; 2,400 compounds, 5.8% hits;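 active means mean activation across replicates exceeds the hit threshold derived in the earlier primary screen, cut at about 18% in these data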;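 further: 100% = deltorphin B at 0.9 µM final and 0% = DMSO alone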
An asterisk follows results filed as active; / = not tested or not shown.

SMILES	TAAR1 antag	B2AR ag	MC4R ag barr	TAAR1 ag	HTR2A ag	MC4R antagonist	MC4R barr conf	MOR-DOR barr ag
COC(=O)C1CC(O)C(O)C(O)C1 (centres undefined)	10.5	-0.8	-1.3	0.0	1.7	11.8	/	/
Cc1cc(NC(=O)Cn2nnc(-c3ccccc3N)n2)no1	4.3	-17.7	-0.9	1.9	-1.0	-4.0	/	/
c1ccc(-c2onc(-c3ccco3)c2-c2ccc3c(c2)OCO3)cc1	6.8	8.3	10.0*	0.0	0.7	11.8	5.0	5.9
Cc1sc2ncnc(SCC(=O)c3cccs3)c2c1C	18.5	5.2	42.5*	13.1	7.8	-0.9	4.3	6.2
O=C(COc1cccc(F)c1)Nc1nc(-c2ccncc2)cs1	7.6	15.7	-0.6	6.6	0.8	11.2	/	/
Cc1ccc(NC(=S)N/N=C/c2ccc(Cl)c([N+](=O)[O-])c2)cc1	3.5	-4.7	20.8*	-2.9	0.6	28.0	4.7	2.5
Cc1ccc2cc(C)c(SCC(=O)Nc3cc(C)on3)nc2c1	-11.8	1.3	19.9*	8.4	-4.8	18.0	6.3	3.3
COc1ccc(C(C)=O)cc1COC(=O)c1ccc(OCc2c(C)noc2C)cc1	15.7	12.1	15.7*	7.7	-4.8	0.8	9.2*	3.1
C=CCN1C(=O)C2(NNc3ccccc3O2)c2ccccc21 (centres undefined)	5.9	-306.9	9.8*	0.6	8.7	2.1	10.2*	4.6
CCn1cc([N+](=O)[O-])c(C(=O)N2N=C(c3ccc4ccccc4c3)CC2c2cc(Br)ccc2O)n1 (centres undefined)	/	2.0	15.9*	/	3.0	5.5	9.0*	6.5
Cc1cccc(NC(=O)c2cc(S(=O)(=O)N3CCc4ccccc43)cn2C)c1C	-9.2	-8.0	10.9*	2.1	-8.4	4.9	4.1	4.6
O=C1[C@H]2[C@H](C=CC[C@H]2C(=O)N2CCN(c3ccccc3)CC2)CCN1Cc1ccc(Cl)c(Cl)c1	43.1	29.4	69.1*	25.3	0.8	15.1	15.5*	4.2
COc1ccc2nc(Cl)c(/C=N/Nc3ccccn3)cc2c1	-19.3	4.6	39.2*	4.5	1.6	2.3	1.1	4.9
O=C(Cc1c[nH]c2ccccc12)Nc1ccc(Nc2cccnc2)c(-c2ccc(Oc3ccccc3)cc2)c1	30.5	/	/	1.9	/	/	/	/
CC(=NN=C(C)c1ccc(O)cc1)c1ccc(O)cc1	10.3	33.2	-1.1	3.7	-6.1	0.3	/	/
CCCCNc1ccc2c(c1)OC[C@H](Cc1ccccc1)NS2(=O)=O	2.4	/	/	-1.6	/	/	/	/
Nc1ccccc1-c1nnc(-c2ccc(-c3ccccc3)cc2)o1	-1.3	9.2	12.1*	12.3	1.7	-1.5	6.7	1.2
O=C(Nc1ccc(F)cc1)C1CCCN(S(=O)(=O)c2cccc3cccnc23)C1 (centres undefined)	16.6	-5.5	-0.9	1.9	0.9	2.7	/	/
O=C(c1ccc(S(=O)(=O)N2CCCCCC2)cc1)N(c1ccccn1)C1CCCCC1	18.1	1.4	-1.8	4.6	0.8	15.2	/	/
COc1ccc(NC(=O)CN(C)C(=O)/C=C/c2ccc(OCc3ccccc3)cc2)cc1	12.9	-9.8	19.0*	-0.7	4.3	-0.6	8.2	12.2

Screens as filed in PubChem.
